Source: PubChem
This is a sample that favours compounds with a hit; in the whole collection about 1.9% have one here.
UCH37 DUB inh: inhibitors of human deubiquitinating enzyme UCH37; purified proteasome/UCH37, Ub-AMC cleavage fluorescence; AID 588478; Q9Y5K5; 330,000 tested, 0.33% active; inhibition, % (no concentration beside the values);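 active = mean inhibition over replicate wells above about 20%, limit read from the data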;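 also: 0% = compound-free wells with enzyme and 100% = wells lacking proteasome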
Target sequence (Q9Y5K5 whole entry, looked up): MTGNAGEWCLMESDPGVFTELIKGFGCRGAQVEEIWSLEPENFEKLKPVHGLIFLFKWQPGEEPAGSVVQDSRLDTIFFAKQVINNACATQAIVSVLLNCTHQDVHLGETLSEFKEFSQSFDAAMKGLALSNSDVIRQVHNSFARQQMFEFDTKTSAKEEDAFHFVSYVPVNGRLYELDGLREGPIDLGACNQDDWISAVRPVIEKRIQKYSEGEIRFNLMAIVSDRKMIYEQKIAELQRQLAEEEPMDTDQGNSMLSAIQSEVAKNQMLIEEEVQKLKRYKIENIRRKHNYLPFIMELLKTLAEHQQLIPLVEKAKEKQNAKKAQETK
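Material: Human UCH37 enzyme supplied as purified proteasome complex | Schedule: 30 min compound-proteasome preincubation then 25 min substrate reaction, room temperature | Detection: AMC fluorescence from Ub-AMC cleavage, excitation 355 nm, emission 460 nm | Benchmarks: Wells without proteasome as full block, compound-free enzyme plus substrate as uninhibited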
MIN6 prolif: MIN6 beta-cell proliferation induction | MIN6 cells proliferation, ATPlite luminescence, 48 h; cells starved in 0.2% serum; 100% = growth in 10% serum | proliferation, % at 10 µM | AID 2380 | 330,000 tested, 0.29% active;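 active = compounds whose signal lies at least 3.5 SD above the mean of all wells on their plate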;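 also: 0% = DMSO-treated cells in low-serum medium and 100% = 10% serum control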
CR mimetic SO: caloric restriction mimetics inhibiting age-related superoxide in yeast. 330,000 tested, 0.18% active. superoxide response (% of plate mean), % at 10 µM. S. cerevisiae aged cells, superoxide DHE fluorescence; hits give low values;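 active = superoxide response under a set limit, about three screen SD below normal, cut at about 65% in these data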;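 also: yeast aged for seven days with compound at 30 °C before DHE staining; 100% = average MFI of all compound-treated wells on the plate with controls excluded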
Rev-erbA mod: modulators of human Rev-erb alpha DNA binding; P20393; Rev-erbα–FITC-DNA binding, fluorescence polarization, 90 min; activity, % at 10 µM; 370,000 tested, 0.79% active;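 active = activity above about 14%, limit read from the data; passing the limit was not always enough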;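 also: 0% = DMSO wells with 35 nM protein and 100% = DMSO wells with 750 nM protein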
PG9 binder: small molecules binding HIV-1 gp120 antibody PG9. TR-FRET gp120-PG9 antibody binding. inhibition, % at 6.7 µM. 360,000 tested, 0.43% active. AID 624416; in the data active = inhibition above about 8.5%
Rce1 inhib: yeast Ras-converting enzyme inhibition | 290,000 tested, 0.27% active | AID 2563 | yeast membranes, quenched prenylated peptide cleavage fluorescence | calls only | Q03530;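 active = fall in fluorescence gain of 50% or more versus controls, with final raw signal at or below 3038400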;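 also: plate controls were neutral control wells for no effect and wells lacking membranes for full effect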
Target sequence (Q03530 whole entry, looked up): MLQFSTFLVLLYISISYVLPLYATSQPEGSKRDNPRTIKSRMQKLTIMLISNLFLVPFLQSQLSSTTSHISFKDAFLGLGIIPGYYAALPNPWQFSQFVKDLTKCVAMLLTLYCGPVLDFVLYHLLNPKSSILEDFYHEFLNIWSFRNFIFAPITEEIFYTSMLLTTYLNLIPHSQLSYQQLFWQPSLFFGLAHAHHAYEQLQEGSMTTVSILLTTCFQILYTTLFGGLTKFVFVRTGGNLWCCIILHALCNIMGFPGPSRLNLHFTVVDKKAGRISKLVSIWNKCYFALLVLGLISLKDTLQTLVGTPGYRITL
NR1D1 mod conf: Rev-erb alpha (human) modulation, hit confirmation | Rev-erb alpha FITC-DNA binding, fluorescence polarization, 90 min | shares compounds with Rev-erbA mod | 3,000 tested, 61% active | activation, % at 25 µM;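 active = activation at or above a set limit, or at least 3 SD above the negative control mean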;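 also: 0% = 35 nM protein with DMSO and 100% = 750 nM protein high control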
RORg counter: counter-screen for Rev-erb alpha modulators: RORgamma DNA binding | shares compounds with Rev-erbA mod | purified RORgamma protein-FITC-DNA binding, fluorescence polarization | IC50, µM | 910 tested, 8% active | AID 1259320;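 active = Compounds whose fitted half-maximal concentration for disrupting protein-DNA binding is below 10 micromolar; the record names Rev-erb in its text, so the target is in doubt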
Active calls of the source: *.

How did COc1cc(NS(=O)(=O)c2cc(C)ccc2OC)c(OC)cc1Cl do in these assays?
UCH37 DUB inh: 4; MIN6 prolif: -2; CR mimetic SO: 99; Rev-erbA mod: 3; PG9 binder: 1; Rce1 inhib: inactive

What do the screens show for `Cc1cc(C(=O)CSc2nc3ccccc3c(=O)n2C)c(C)n1Cc1ccc2c(c1)OCO2`?
UCH37 DUB inh: 0; MIN6 prolif: -6; CR mimetic SO: 90; Rev-erbA mod: 42*; PG9 binder: 2; Rce1 inhib: inactive; NR1D1 mod conf: 6

Results for CC(=O)C(CN1CCCCC1)=NO ?
UCH37 DUB inh: 2

How did CC(=O)c1sc(NC(=O)c2ccccc2F)nc1-c1ccccc1 do in these assays?
UCH37 DUB inh: 3; MIN6 prolif: -2; CR mimetic SO: 116; Rev-erbA mod: 17*; PG9 binder: 2; Rce1 inhib: inactive; NR1D1 mod conf: 11

Results for CC1=NN(c2ccccc2)C(=O)/C1=C\C=C1\N(C)c2ccccc2C1(C)C ?
UCH37 DUB inh: 7; MIN6 prolif: -5; CR mimetic SO: 100; Rev-erbA mod: 49*; PG9 binder: -3; Rce1 inhib: inactive; NR1D1 mod conf: 54*; RORg counter: >40

How did Cc1cc2n(n1)C(c1cn(-c3ccccc3)nc1C)Nc1ccccc1-2 (stereo not given) do in these assays?
UCH37 DUB inh: -146; MIN6 prolif: 0; CR mimetic SO: 102; Rev-erbA mod: 29*; PG9 binder: 0; Rce1 inhib: inactive; NR1D1 mod conf: 5

What do the screens show for `COc1ccc(Cl)cc1C(=O)N1CCN(c2ccccn2)CC1`?
UCH37 DUB inh: 5; MIN6 prolif: -2; CR mimetic SO: 87; Rev-erbA mod: 0; PG9 binder: -1; Rce1 inhib: inactive

What do the screens show for `COc1cc(C(=O)ON=C2C=CC(=O)C(C)=C2C)cc(OC)c1OC`?
UCH37 DUB inh: 6

How did COc1cc(C=NNc2nc(-c3ccc(S(=O)(=O)N(C)C)cc3)cs2)ccc1O do in these assays?
UCH37 DUB inh: -8

How did CC(=O)NN1C(=O)/C(=C\c2ccc(O)cc2)SC1=S do in these assays?
UCH37 DUB inh: 9; MIN6 prolif: 0; CR mimetic SO: 96; Rev-erbA mod: 20*; PG9 binder: -6; Rce1 inhib: inactive; NR1D1 mod conf: 19*

How did COC(=O)c1ccc2c(=O)[nH]c(COC(=O)CCC(=O)c3ccc(Cl)cc3)nc2c1 do in these assays?
UCH37 DUB inh: 1; MIN6 prolif: 1; CR mimetic SO: 102; Rev-erbA mod: 20*; PG9 binder: 6; Rce1 inhib: inactive; NR1D1 mod conf: 6

How did COc1ccc(C=Nn2cnc3c([nH]c4ccc(F)cc43)c2=O)cc1CN1CCCC1 do in these assays?
UCH37 DUB inh: 8

Results for O=c1oc(CCCO)cc2ccc(C#Cc3ccsc3)cc12 ?
UCH37 DUB inh: -17; MIN6 prolif: -7; CR mimetic SO: 89; Rev-erbA mod: 6; PG9 binder: 0

Results for Cc1nc(SCC(=O)Nc2ccccc2C(F)(F)F)c(C#N)c(C)c1CC(=O)c1ccc(Br)cc1 ?
MIN6 prolif: -3; CR mimetic SO: 111; Rev-erbA mod: 43*; PG9 binder: 1; Rce1 inhib: inactive; NR1D1 mod conf: 7

What do the screens show for `O=C(Nc1ccc(F)cc1F)C1CCN(c2ncnc3c2sc2cccc(F)c23)CC1`?
UCH37 DUB inh: 3; MIN6 prolif: -6; CR mimetic SO: 90; Rev-erbA mod: 33*; PG9 binder: 0; Rce1 inhib: inactive; NR1D1 mod conf: 27*

What do the screens show for `O=S(=O)(c1ccccc1)c1nnn2c1nc(NC1CCN(Cc3ccccc3)CC1)c1cc(Cl)ccc12`?
MIN6 prolif: -7; CR mimetic SO: 94; Rev-erbA mod: 25*; PG9 binder: -1; Rce1 inhib: inactive; NR1D1 mod conf: 0

What do the screens show for `CC(=NNC(=O)CCCC(=O)O)c1c(-c2ccccc2)c2cc(Cl)ccc2[nH]c1=O`?
UCH37 DUB inh: 2

Results for COc1ccc(-c2sc3cc4c(cc3c2-c2ccc3c(c2)OCCO3)OCO4)cc1 ?
UCH37 DUB inh: -9; MIN6 prolif: -6; CR mimetic SO: 110; Rev-erbA mod: 18*; PG9 binder: 0; NR1D1 mod conf: 2

Results for COc1ccc(-c2ccc(-c3noc(-c4ccccc4OC)n3)c(OC)n2)cc1 ?
UCH37 DUB inh: -46; MIN6 prolif: -2; CR mimetic SO: 92; Rev-erbA mod: 37*; PG9 binder: 0; Rce1 inhib: inactive; NR1D1 mod conf: 15

How did CC(Cn1cnc([N+](=O)[O-])n1)=NNC(=O)COc1ccccc1Cl do in these assays?
UCH37 DUB inh: 13

Results for CCOc1ccc(CNC(=O)C2CCN(c3nnc(C)c4c(C)n(-c5ccc(C)cc5)nc34)CC2)cc1 ?
UCH37 DUB inh: -37; MIN6 prolif: -5; CR mimetic SO: 82; Rev-erbA mod: 33*; PG9 binder: 2; Rce1 inhib: inactive; NR1D1 mod conf: 34*; RORg counter: >40

How did CCc1noc(C)c1C(=O)Nc1nc(-c2ccc(Cl)cc2Cl)c(C)s1 do in these assays?
UCH37 DUB inh: 3; MIN6 prolif: -3; CR mimetic SO: 92; Rev-erbA mod: 32*; PG9 binder: 4; Rce1 inhib: inactive; NR1D1 mod conf: 25*

What do the screens show for `S=c1[nH]c(-c2ccc(Br)cc2)cn1CCc1ccccc1`?
UCH37 DUB inh: -1; MIN6 prolif: 1; CR mimetic SO: 87; Rev-erbA mod: 17*; PG9 binder: 1; Rce1 inhib: inactive; NR1D1 mod conf: 28*

Results for Cc1ccccc1C(=O)NN(C)c1nc2ccccc2nc1C(F)(F)F ?
UCH37 DUB inh: -10; MIN6 prolif: -1; CR mimetic SO: 107; Rev-erbA mod: 36*; PG9 binder: -1; Rce1 inhib: inactive; NR1D1 mod conf: 31*

How did O=C1CSC(=S)N1N=Cc1ccc(O)c([N+](=O)[O-])c1 do in these assays?
UCH37 DUB inh: 8

What do the screens show for `O=C(COC(=O)c1ccc2ccccc2c1O)Nc1ccccc1`?
UCH37 DUB inh: -38; MIN6 prolif: 1; Rev-erbA mod: 59*; PG9 binder: 1; NR1D1 mod conf: 28*

What do the screens show for `CCCCS/C(N)=N/N=Cc1cc(C)ccc1O`?
UCH37 DUB inh: -1
